17 compounds from ChEMBL document CHEMBL3045665, “Synthesis and in vitro antiproliferative activity of novel (4-chloro- and 4-acyloxy-2-butynyl)thioquinolines” (2011) can be followed below.

What all share (format): functional
In one assay the test system is T47D. The assay can be described thus: Antiproliferative activity against Homo sapiens (human) T47D cells after 72 hr. The settings on record: read-out: ID50 (the source's name). An outline of the steps: (§1)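 Cells in opti-MEM with 2 mM glutamine, streptomycin, penicillin and 5% FCS at 37°C and 5% CO2. Plated at 10^4 cells/well 24 h before treatment, then exposed 72 h to 0.1–100 µg/ml (1 mg/ml stock in 10% DMSO, diluted in medium). Cells fixed with cold 50% TCA, stained with 0.4% SRB, dye extracted in 10 mM Tris, OD 540 nm. ID50 versus untreated control. Triplicates, 3–5 experiments.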

A further assay concerns CCRF-CEM. The assay is described as follows: Antiproliferative activity against Homo sapiens (human) CCRF-CEM cells after 72 hr. Particulars: read-out: ID50 (the source's name). In a few lines:
(§2)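 Leukemia cells were grown in suspension in opti-MEM with 2 mM glutamine, antibiotics and 5% FCS (37°C, 5% CO2) and seeded at 10^4 cells/well 24 h beforehand. They were exposed 72 h to 0.1–100 µg/ml (1 mg/ml stock in 10% DMSO). MTT was added for the final 3–4 h, followed by SDS/DMF lysis for 24 h and OD at 570 nm. ID50 is relative to untreated control; triplicates, 3–5 experiments.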

Assay [1] in a line: Antiproliferative activity against Homo sapiens (human) SW707 cells after 72 hr. The settings on record: SW707, 72 h, read-out: ID50 (the source's name). An outline of the steps:
as §1

The subject of another assay is P388. The assay can be described thus: Antiproliferative activity against Mus musculus (mouse) P388 cells after 72 hr. Particulars: P388, 72 h, read-out: ID50 (the source's name). An outline of the steps:
as §2

The subject of a further assay is B16. The assay is described as follows: Antiproliferative activity against Mus musculus (mouse) B16 cells after 72 hr. The settings on record: B16, 72 h, read-out: ID50 (the source's name). An outline of the steps:
as §1

Structures are written as SMILES. In brackets after ≈: the same amount, converted by molar mass.

Consider `ClCC#CCSc1cnc2ccccc2c1Cl`, for which the IC50 in the assay on T47D amounted to 3.2 µg/mL (≈ 11.3 µM); with CCRF-CEM, 3.7 µg/mL (≈ 13.1 µM); in assay [1], 3.3 µg/mL (≈ 11.7 µM); with P388, 13.4 µg/mL (≈ 47.5 µM); with B16 it was 4 µg/mL (≈ 14.2 µM).

Regarding `CSc1cnc2ccccc2c1SCC#CCCl`, the IC50 with T47D came out at 3.9 µg/mL (≈ 13.3 µM); with CCRF-CEM it was 2.5 µg/mL (≈ 8.51 µM); in assay [1], 3.7 µg/mL (≈ 12.6 µM); in the assay on P388, 2.7 µg/mL (≈ 9.19 µM); in the assay with B16 it was 16.9 µg/mL (≈ 57.5 µM).

On to `CSc1cnc2ccccc2c1[Se]CC#CCCl`, for which the IC50 was 0.7 µg/mL (≈ 2.05 µM) in the assay on T47D; 1.7 µg/mL (≈ 4.99 µM) in the assay with CCRF-CEM; 3.2 µg/mL (≈ 9.39 µM) in assay [1]; 0.4 µg/mL (≈ 1.17 µM) in the assay with P388; 3.5 µg/mL (≈ 10.3 µM) in the assay on B16.

As for `C#CCSc1cnc2ccccc2c1SCC#CCCl`, the IC50 with T47D stood at 5.8 µg/mL (≈ 18.2 µM); with CCRF-CEM, 2.9 µg/mL (≈ 9.12 µM); in assay [1] it was 12.9 µg/mL (≈ 40.6 µM); with P388, 3 µg/mL (≈ 9.44 µM); in the assay with B16, 52.8 µg/mL (≈ 166 µM).

Regarding `C#CCSc1cnc2ccccc2c1[Se]CC#CCCl`, the IC50 in the assay on T47D turned out to be 0.4 µg/mL (≈ 1.1 µM); with CCRF-CEM, 1.8 µg/mL (≈ 4.93 µM); in assay [1], 3.2 µg/mL (≈ 8.77 µM); in the assay with P388, 0.8 µg/mL (≈ 2.19 µM); in the assay on B16, 7.1 µg/mL (≈ 19.5 µM).

Turning to `OCC#CCSc1cnc2ccccc2c1SCC#CCCl`, the IC50 with T47D stood at 5.3 µg/mL (≈ 15.2 µM); with CCRF-CEM, 3.3 µg/mL (≈ 9.49 µM); in assay [1], 19.8 µg/mL (≈ 56.9 µM); in the assay with P388, 5.1 µg/mL (≈ 14.7 µM); in the assay on B16 it was 43.4 µg/mL (≈ 125 µM).

On to `OCC#CCSc1cnc2ccccc2c1[Se]CC#CCCl`, for which the IC50 in the assay with T47D is 1.7 µg/mL (≈ 4.31 µM); in the assay with CCRF-CEM it was 2.6 µg/mL (≈ 6.59 µM); in assay [1] it was 3.3 µg/mL (≈ 8.36 µM); in the assay on P388, 2 µg/mL (≈ 5.07 µM); in the assay on B16, 3.8 µg/mL (≈ 9.63 µM).

With `O=C(O)c1ccccc1C(=O)OCC#CCSc1cnc2ccccc2c1Cl`, in the assay on B16, the IC50 is 53.8 µg/mL (≈ 131 µM).

`O=C(/C=C/c1ccccc1)OCC#CCSc1cnc2ccccc2c1Cl`: the IC50 amounted to 22.8 µg/mL (≈ 57.9 µM) in the assay on T47D; 15.4 µg/mL (≈ 39.1 µM) in the assay on CCRF-CEM; 48.8 µg/mL (≈ 124 µM) in assay [1]; 32.8 µg/mL (≈ 83.3 µM) in the assay with P388; 11.4 µg/mL (≈ 28.9 µM) in the assay on B16.

Take `CSc1cnc2ccccc2c1SCC#CCOC(=O)c1ccccc1C(=O)O`: the IC50 in the assay on T47D came out at 36.1 µg/mL (≈ 85.2 µM); in the assay on CCRF-CEM it was 14.5 µg/mL (≈ 34.2 µM); in assay [1] it was 28.1 µg/mL (≈ 66.3 µM); with P388 it was 35 µg/mL (≈ 82.6 µM); with B16, 18.1 µg/mL (≈ 42.7 µM).

In the case of `CSc1cnc2ccccc2c1[Se]CC#CCOC(=O)c1ccccc1C(=O)O`, the IC50 worked out at 3.2 µg/mL (≈ 6.8 µM) in the assay with T47D; 4 µg/mL (≈ 8.5 µM) in the assay on CCRF-CEM; 3.7 µg/mL (≈ 7.87 µM) in assay [1]; 19.1 µg/mL (≈ 40.6 µM) in the assay on P388; 3.1 µg/mL (≈ 6.59 µM) in the assay on B16.

Turning to `CSc1cnc2ccccc2c1SCC#CCOC(=O)c1ccccc1`, the IC50 turned out to be 22.2 µg/mL (≈ 58.5 µM) with CCRF-CEM and 17.8 µg/mL (≈ 46.9 µM) in the assay on B16.

Regarding `CSc1cnc2ccccc2c1[Se]CC#CCOC(=O)c1ccccc1`, the IC50 with T47D was determined as 2.2 µg/mL (≈ 5.16 µM); in the assay with CCRF-CEM it was 1.9 µg/mL (≈ 4.46 µM); in assay [1], 3.6 µg/mL (≈ 8.44 µM); in the assay on P388, 3.5 µg/mL (≈ 8.21 µM); in the assay with B16, 2.1 µg/mL (≈ 4.92 µM).

In the case of `CCOC(=O)OCC#CCSc1c(SC)cnc2ccccc12`, the IC50 in the assay with T47D stood at 34.2 µg/mL (≈ 98.4 µM); with CCRF-CEM it was 13.2 µg/mL (≈ 38 µM); in assay [1] it was 33.1 µg/mL (≈ 95.3 µM); with P388, 34.7 µg/mL (≈ 99.9 µM); in the assay on B16, 5.5 µg/mL (≈ 15.8 µM).

For the compound `CSc1cnc2ccccc2c1SCC#CCOC(=O)/C=C/c1ccccc1`, the IC50 with T47D is 71.9 µg/mL (≈ 177 µM); with CCRF-CEM, 18.1 µg/mL (≈ 44.6 µM); in assay [1] it was 66.6 µg/mL (≈ 164 µM); in the assay on B16 it was 9.4 µg/mL (≈ 23.2 µM).

In the case of `CSc1cnc2ccccc2c1[Se]CC#CCOC(=O)/C=C/c1ccccc1`, the IC50 with T47D amounted to 4.3 µg/mL (≈ 9.5 µM); with CCRF-CEM, 17.8 µg/mL (≈ 39.3 µM); in assay [1], 4.7 µg/mL (≈ 10.4 µM); in the assay on P388 it was 43.9 µg/mL (≈ 97 µM); with B16, 3.1 µg/mL (≈ 6.85 µM).

For `C#CCSc1cnc2ccccc2c1SCC#CCOC(=O)/C=C/c1ccccc1`, the IC50 worked out at 50.9 µg/mL (≈ 118 µM) with CCRF-CEM and 14.7 µg/mL (≈ 34.2 µM) in the assay on B16.
